Test results taken from ChEMBL document CHEMBL5625176, “Immunosuppressive effects of new thiophene-based KV1.3 inhibitors” (Eur J Med Chem, 2023).
Converted amounts (≈) assume the structure as drawn. The source made the active and inactive calls. The calls are words filed in the database; no cut-off is given here.

What was measured:
[1] = molecular target: T1, Potassium voltage-gated channel subfamily A member 3 (Homo sapiens, UniProt P22001); assay: Inhibition of human Kv1.3 expressed in Xenopus laevis Oocyte cells at 10 uM by manual patch clamp method relative to control; type: cell-based
Method in brief: (§1)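 Human Kv1.3 cRNA injected into defolliculated Xenopus oocytes. Two-electrode voltage clamp 1–4 days later at 18–22 °C in ND96 (pH 7.5). Currents evoked by 1 s depolarizations, with inhibition read at the 0 mV step. Compounds from DMSO stock at ≤0.5% DMSO, either single 10 μM or rising concentrations fitted with the Hill equation for IC50.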

[2] = molecular target: T1, Potassium voltage-gated channel subfamily A member 3; assay: Inhibition of human Kv1.3 expressed in mouse LTK- cells by manual patch clamp electrophysiological recording; type: cell-based
Method in brief: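 Mouse Ltk⁻ fibroblasts in DMEM/10% horse serum transiently transfected with hKv1.3 plasmid plus eGFP marker, and recorded 24 h later. Whole-cell patch clamp at 20–23 °C. Compounds diluted from DMSO stocks with final DMSO ≤0.1%, with 0.1% DMSO as vehicle control. Normalized current plotted against concentration and fitted with the Hill equation for IC50; mean ± SEM, n = cells.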

[3] = molecular target: T1, Potassium voltage-gated channel subfamily A member 3; assay: Inhibition of Kv1.3 (unknown origin) expressed in PBMC derived PHA-activated T-lymphocyte cells incubated for 5 days by manual patch clamp method; type: cell-based
Method in brief: (§2)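 Whole-cell recording on PBMC stimulated 5 days with PHA-L (240 ng/mL); about 90% of cells CD3⁺. Large cells chosen; cells with currents ≤500–600 pA discarded. Bath in mM: 130 NaCl, 5 KCl, 2 CaCl₂, 2 MgCl₂, 10 HEPES, 5 glucose, pH 7.4; pipette KF-based with 11 EGTA, pH 7.2. Leak-subtracted two-step outward K⁺ current. Single concentration 5 μM, or 0.05 nM–50 μM for curves; peak normalized to control.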

[4] = molecular target: T1, Potassium voltage-gated channel subfamily A member 3; assay: Inhibition of Kv1.3 (unknown origin) expressed in human PBMC derived PHA-activated T-lymphocyte cells assessed as reduction in total outward potassium current at 5 uM by patch clamp electrophysiology method; type: cell-based; method in brief: as §2
[5] = molecular target: Potassium voltage-gated channel subfamily A member 4 (Homo sapiens) (UniProt P22459); assay: Inhibition of Kv1.4 (unknown origin) expressed in Xenopus laevis Oocyte cells by electrophysiological recordings relative to control; type: cell-based; conditions: concentration not given here
Method in brief: (§3)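 Kv1.x cRNA expressed in defolliculated Xenopus oocytes and recorded by two-electrode voltage clamp 1–4 days after injection, at 18–22 °C in ND96 pH 7.5. 1 s pulses, analysed at 0 mV. Compounds applied at rising concentrations with ≤0.5% DMSO, and current inhibition relative to control fitted with the Hill equation.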

[6] = molecular target: Potassium voltage-gated channel subfamily A member 5 (Homo sapiens) (UniProt P22460); assay: Inhibition of Kv1.5 (unknown origin) expressed in Xenopus laevis Oocyte cells by electrophysiological recordings relative to control; type: cell-based; conditions: concentration not given here; method in brief: as §3
[7] = molecular target: Potassium voltage-gated channel subfamily A member 6 (Homo sapiens) (UniProt P17658); assay: Inhibition of Kv1.6 (unknown origin) expressed in Xenopus laevis Oocyte cells by electrophysiological recordings relative to control; type: cell-based; conditions: concentration not given here; method in brief: as §3
[8] = molecular target: Potassium voltage-gated channel subfamily A member 1 (Homo sapiens, UniProt Q09470); assay: Inhibition of Kv1.1 (unknown origin) expressed in Xenopus laevis Oocyte cells by electrophysiological recording; type: cell-based; method in brief: as §3
[9] = molecular target: Potassium voltage-gated channel subfamily A member 2 (Homo sapiens, UniProt P16389); assay: Inhibition of Kv1.2 (unknown origin) expressed in Xenopus laevis Oocyte cells by electrophysiological recording; type: cell-based; method in brief: as §3
[10] = Thermodynamic solubility of the compound at pH 7.4 incubated for 24 hrs under shaking condition by HPLC analysis; type: physicochemical; conditions: buffer, read-out: Therm_solubility
Method in brief: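 Supernatant diluted 1:2 or 1:10 in 0.1% TFA/MeCN 1:1 and quantified by reversed-phase UPLC at 290 nm against a 7-point calibration (1–100 μM). Mean of two independent experiments, in μM.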

[11] = Stability of compound in PBS at pH 7.4 measured for >=120 hrs by HPLC analysis; type: physicochemical; conditions: buffer, pH 7.4, 120 h
Method in brief: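 Aqueous stability: 10 mM DMSO stock diluted to a final 50 μM in PBS pH 7.4 with 20% MeCN and 0.5% DMSO, filtered, held at 37 °C. UPLC (BEH C18, 280 nm) injections every 4 h for the first 24 h, then every 8 h. Analyte AUC plotted against time; triplicates.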

hERG (KCNH2) = hERG (KCNH2) (Homo sapiens, UniProt Q12809); assay: Inhibition of hERG overexpressed in HEK293 cells at 5 uM relative to control; type: toxicity, cell-based; conditions: HEK293 cells overexpressing hERG
[12] = molecular target: T1, Potassium voltage-gated channel subfamily A member 3; assay: Inhibition of Kv1.3 in human PBMC derived PHA-activated T-lymphocytes assessed as reduction in intracellular calcium level at 5 uM incubated for 2 hrs by Fluo-4 Ca2+ based flow cytometric analysis relative to control; type: cell-based; conditions: T-lymphocyte
Method in brief: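 PBMC activated 5 days with PHA, then given compounds at 5 μM for 2 h. Scraped and loaded with Fluo-4 (2 μM) plus anti-CD3-APC at 37 °C for 1 h, washed, and held 30 min at 37 °C with compound (5 μM) before flow cytometry. Fluo-4 MFI of the CD3⁺ gate, 3 replicates, normalized to untreated control; n = 4.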

T-cell line [13] = assay: Cytotoxicity against human PBMC derived PHA-activated T-lymphocytes assessed as effect on cell viability by trypan blue staining based analysis; type: toxicity; conditions: 30 µM
Method in brief: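 PBMC purified by Ficoll gradient with red-cell lysis, seeded at 1.5 × 10⁶ cells/mL in RPMI with 10% heat-inactivated serum and 2 mM L-glutamine. Activated with PHA-L 240 ng/mL alongside compounds at 30 μM. Viability of treated versus untreated cells judged by trypan blue staining.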

T-cell line [14] = assay: Cytotoxicity against human PBMC derived PHA-activated T-lymphocytes assessed as effect on total cell number at 30 uM incubated for 5 days by bright-field microscopic analysis; type: toxicity, cell-based; conditions: 120 h, time 5 day
Method in brief: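 Ficoll-purified PBMC at 1.5 × 10⁶ cells/mL in RPMI/10% heat-inactivated serum/2 mM L-glutamine, stimulated with PHA-L 240 ng/mL and exposed to compounds (30 μM) for 5 days. Cells then counted to give total cell number.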

T-cell [15] = assay: Inhibition of human PBMC derived PHA-activated T-lymphocytes activation assessed as inhibition of colony formation by measuring reduction in colony forming units at 30 uM incubated for 5 days by bright-field microscopic analysis; type: functional, cell-based; conditions: time 5.0 day
Method in brief: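 PBMC at 1.5 × 10⁶ cells/mL treated with compounds (30 μM) together with PHA-L (240 ng/mL) for 5 days in RPMI with 10% heat-inactivated bovine calf serum and 2 mM L-glutamine. After medium removal, wells imaged by bright-field microscopy at 2× and colonies (CFU) counted. Mean ± SD of 3 experiments.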

T-cell [16] = assay: Induction of cell cycle arrest at G0/G1 phase in human PBMC derived PHA-activated T-lymphocytes assessed as reduction S phase cells at 30 uM measured after 5 days by flow cytometric analysis; type: functional, cell-based; conditions: time 5.0 day
Method in brief: (§4)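 PHA-activated PBMC exposed to compounds (30 μM) for 5 days in RPMI/10% heat-inactivated calf serum/2 mM L-glutamine, scraped off and incubated 1 h at 4 °C in the dark. Cell cycle read by flow cytometry and scored as G0/G1 versus cycling (S+G2/M) percentage. Mean ± SD of 3 experiments; unpaired t-test against untreated cells.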

[17] = molecular target: T1, Potassium voltage-gated channel subfamily A member 3; assay: Inhibition of human Kv1.3 expressed in Xenopus laevis Oocyte cells by Electrophysiology recording; type: cell-based; method in brief: as §1
[18] = molecular target: T1, Potassium voltage-gated channel subfamily A member 3; assay: Selectivity ratio of IC50 for inhibition of human Kv1.3 expressed in mouse LTK- cells to IC50 for inhibition of human Kv1.3 expressed in Xenopus laevis Oocyte cells; type: cell-based
T-cell [19] = assay: Induction of cell cycle arrest at G0/G1 phase in human PBMC derived PHA-activated T-lymphocytes assessed as reduction G2/M phase cells at 30 uM measured after 5 days by flow cytometric analysis; type: functional, cell-based; conditions: time 5.0 day; method in brief: as §4

T1 sequence (P22001 whole entry): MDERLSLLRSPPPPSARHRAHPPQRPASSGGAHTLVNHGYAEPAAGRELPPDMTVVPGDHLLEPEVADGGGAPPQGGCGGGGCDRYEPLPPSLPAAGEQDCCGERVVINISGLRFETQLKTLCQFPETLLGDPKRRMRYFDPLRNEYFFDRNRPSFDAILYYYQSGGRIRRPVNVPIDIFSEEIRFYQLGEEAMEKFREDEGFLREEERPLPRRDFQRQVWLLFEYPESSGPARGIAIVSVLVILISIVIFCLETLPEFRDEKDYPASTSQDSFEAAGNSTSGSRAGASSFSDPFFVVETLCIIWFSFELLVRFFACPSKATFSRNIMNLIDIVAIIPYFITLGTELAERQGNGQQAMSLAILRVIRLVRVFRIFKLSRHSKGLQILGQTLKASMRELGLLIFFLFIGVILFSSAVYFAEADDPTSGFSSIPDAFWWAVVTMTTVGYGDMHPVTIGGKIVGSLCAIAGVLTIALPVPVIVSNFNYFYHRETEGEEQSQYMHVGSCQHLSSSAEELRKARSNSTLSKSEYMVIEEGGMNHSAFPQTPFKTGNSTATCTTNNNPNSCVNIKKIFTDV
Sequence of hERG (KCNH2) (Q12809 whole entry): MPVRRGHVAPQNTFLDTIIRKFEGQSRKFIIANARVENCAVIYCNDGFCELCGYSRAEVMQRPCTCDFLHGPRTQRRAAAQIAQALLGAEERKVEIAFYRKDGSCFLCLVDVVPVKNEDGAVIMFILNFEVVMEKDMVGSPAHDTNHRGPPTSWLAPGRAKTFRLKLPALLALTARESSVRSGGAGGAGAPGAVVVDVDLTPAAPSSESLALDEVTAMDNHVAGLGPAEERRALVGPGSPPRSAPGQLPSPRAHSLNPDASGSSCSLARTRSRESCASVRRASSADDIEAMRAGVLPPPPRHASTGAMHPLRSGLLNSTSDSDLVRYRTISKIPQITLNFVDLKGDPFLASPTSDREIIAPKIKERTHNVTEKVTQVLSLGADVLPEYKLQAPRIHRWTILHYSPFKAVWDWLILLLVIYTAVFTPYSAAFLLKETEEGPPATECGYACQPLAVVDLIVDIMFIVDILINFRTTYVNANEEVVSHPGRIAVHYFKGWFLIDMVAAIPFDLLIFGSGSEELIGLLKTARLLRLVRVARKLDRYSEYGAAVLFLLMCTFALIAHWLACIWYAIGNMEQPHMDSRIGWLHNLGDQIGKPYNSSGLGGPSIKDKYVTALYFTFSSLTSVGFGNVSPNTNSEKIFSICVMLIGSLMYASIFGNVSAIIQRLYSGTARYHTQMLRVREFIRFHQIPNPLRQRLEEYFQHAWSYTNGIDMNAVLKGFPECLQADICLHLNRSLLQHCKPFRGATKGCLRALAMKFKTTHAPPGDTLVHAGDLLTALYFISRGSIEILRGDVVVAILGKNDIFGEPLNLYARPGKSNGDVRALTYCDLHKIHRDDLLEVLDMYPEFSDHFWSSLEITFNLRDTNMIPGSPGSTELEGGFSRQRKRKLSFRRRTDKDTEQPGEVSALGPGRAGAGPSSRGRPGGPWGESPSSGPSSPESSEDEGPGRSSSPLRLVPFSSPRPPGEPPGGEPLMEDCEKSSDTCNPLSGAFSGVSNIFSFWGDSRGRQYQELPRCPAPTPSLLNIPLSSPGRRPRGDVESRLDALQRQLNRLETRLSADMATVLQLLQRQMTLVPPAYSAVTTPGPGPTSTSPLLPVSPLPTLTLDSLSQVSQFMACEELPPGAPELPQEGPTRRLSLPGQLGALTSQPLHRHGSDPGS
Sequence of Potassium voltage-gated channel subfamily A member 5 (Homo sapiens) (P22460 whole entry): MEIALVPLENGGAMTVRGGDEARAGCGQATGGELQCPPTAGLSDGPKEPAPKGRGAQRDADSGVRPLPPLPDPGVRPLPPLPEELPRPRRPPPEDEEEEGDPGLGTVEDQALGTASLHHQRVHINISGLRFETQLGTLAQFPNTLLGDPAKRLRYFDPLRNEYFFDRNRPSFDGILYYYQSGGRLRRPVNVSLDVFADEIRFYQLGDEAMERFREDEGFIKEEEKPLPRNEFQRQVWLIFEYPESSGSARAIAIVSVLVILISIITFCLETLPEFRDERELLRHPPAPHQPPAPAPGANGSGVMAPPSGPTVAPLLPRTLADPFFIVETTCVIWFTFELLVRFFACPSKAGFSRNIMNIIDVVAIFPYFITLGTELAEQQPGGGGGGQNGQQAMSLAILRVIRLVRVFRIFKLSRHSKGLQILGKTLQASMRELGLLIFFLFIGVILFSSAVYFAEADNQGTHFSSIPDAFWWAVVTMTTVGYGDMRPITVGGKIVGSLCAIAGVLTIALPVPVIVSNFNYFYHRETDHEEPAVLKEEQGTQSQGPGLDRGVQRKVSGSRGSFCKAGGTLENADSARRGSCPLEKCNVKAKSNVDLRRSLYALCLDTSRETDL
Sequence of Potassium voltage-gated channel subfamily A member 2 (P16389 whole entry): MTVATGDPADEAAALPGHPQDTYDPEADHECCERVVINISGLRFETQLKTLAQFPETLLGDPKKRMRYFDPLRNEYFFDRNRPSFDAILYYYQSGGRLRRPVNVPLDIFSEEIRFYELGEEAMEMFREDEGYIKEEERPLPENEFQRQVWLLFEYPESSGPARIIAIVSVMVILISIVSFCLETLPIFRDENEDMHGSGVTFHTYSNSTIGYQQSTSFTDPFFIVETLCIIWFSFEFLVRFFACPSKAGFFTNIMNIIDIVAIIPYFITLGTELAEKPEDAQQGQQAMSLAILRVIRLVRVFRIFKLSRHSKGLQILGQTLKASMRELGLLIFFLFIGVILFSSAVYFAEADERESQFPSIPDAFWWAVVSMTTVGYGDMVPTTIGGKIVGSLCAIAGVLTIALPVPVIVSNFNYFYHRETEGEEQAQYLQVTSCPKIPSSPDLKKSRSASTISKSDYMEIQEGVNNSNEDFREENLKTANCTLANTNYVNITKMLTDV
Sequence of Potassium voltage-gated channel subfamily A member 1 (Q09470 whole entry): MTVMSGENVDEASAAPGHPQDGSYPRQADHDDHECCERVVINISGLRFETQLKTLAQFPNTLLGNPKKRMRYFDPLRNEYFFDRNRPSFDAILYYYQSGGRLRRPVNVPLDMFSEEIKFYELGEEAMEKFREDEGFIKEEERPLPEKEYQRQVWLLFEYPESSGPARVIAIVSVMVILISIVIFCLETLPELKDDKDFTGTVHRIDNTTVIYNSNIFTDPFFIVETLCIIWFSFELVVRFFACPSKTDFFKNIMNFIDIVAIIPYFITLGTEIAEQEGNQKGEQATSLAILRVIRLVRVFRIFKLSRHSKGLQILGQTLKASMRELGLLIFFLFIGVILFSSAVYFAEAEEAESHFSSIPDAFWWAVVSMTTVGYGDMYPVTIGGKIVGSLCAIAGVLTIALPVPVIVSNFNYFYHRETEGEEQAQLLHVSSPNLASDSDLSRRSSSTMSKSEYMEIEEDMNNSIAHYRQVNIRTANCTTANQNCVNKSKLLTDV
Sequence of Potassium voltage-gated channel subfamily A member 4 (Homo sapiens) (P22459 whole entry): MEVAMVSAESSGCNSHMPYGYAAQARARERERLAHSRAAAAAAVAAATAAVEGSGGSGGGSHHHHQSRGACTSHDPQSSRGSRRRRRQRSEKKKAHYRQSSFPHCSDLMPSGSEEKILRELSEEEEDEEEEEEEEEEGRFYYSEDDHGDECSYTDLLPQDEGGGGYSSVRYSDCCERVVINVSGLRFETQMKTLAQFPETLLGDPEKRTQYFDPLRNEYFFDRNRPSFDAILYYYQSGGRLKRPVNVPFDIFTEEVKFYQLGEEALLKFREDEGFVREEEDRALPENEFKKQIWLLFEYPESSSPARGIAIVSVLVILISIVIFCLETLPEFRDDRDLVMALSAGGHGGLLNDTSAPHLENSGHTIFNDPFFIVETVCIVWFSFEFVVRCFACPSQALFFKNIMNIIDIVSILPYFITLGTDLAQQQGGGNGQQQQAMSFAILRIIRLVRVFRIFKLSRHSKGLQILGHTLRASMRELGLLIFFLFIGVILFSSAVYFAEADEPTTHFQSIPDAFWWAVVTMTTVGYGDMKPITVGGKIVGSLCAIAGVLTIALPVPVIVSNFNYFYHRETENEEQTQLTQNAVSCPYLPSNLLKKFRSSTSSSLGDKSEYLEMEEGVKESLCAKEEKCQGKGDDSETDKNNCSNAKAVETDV
Sequence of Potassium voltage-gated channel subfamily A member 6 (Homo sapiens) (P17658 whole entry): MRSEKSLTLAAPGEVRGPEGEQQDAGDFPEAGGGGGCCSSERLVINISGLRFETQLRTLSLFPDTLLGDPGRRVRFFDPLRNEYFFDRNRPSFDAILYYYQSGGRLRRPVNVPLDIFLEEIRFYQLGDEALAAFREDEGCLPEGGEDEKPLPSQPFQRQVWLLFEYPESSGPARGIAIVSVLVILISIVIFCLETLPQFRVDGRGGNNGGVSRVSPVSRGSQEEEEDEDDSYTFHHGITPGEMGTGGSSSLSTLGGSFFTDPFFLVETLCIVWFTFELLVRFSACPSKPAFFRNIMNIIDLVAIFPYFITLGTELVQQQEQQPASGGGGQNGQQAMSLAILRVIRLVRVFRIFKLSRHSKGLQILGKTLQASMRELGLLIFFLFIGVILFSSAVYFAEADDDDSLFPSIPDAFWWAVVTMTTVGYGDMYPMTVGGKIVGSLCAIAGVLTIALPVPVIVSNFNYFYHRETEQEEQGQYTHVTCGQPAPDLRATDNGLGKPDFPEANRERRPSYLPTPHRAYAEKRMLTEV

For `CCCNC(=O)O[C@H]1CC[C@@](CNC(=O)c2ccccc2OC)(c2ccsc2)CC1`, the inhibition [1] was 90.7%, the IC50 [2] was 230 nM and the IC50 [3] was 26.1 nM. For the same compound, the inhibition [4] was “Active”, the inhibition [5] was 6.4% and the inhibition [6] was 11.4%. The inhibition [7] was -1.1%, the IC50 [8] was 124 nM and the IC50 [9] was 308 nM. For the same compound, the solubility thermodynamic at 24 h [10] was 22 µM (≈ 9.47 µg/mL), the Stability [11] was “Stable” and the inhibition at 5 µM (hERG (KCNH2)) was 21%. For the same compound, the inhibition [12] was 27%, the Activity (T-cell line [13]) was “Non-Toxic” and the Activity (T-cell line [14]) was “Non-Toxic”. The inhibition (T-cell [15]) was “Active”, the Activity (T-cell [16]) was “Active” and the IC50 [17] was 136 nM. For the same compound, the Ratio IC50 [18] was under 2 and the Activity (T-cell [19]) was “Active”.
